Drawing on ChEMBL document CHEMBL4414673, “The DESIGNER Approach Helps Decipher the Hypoglycemic Bioactive Principles of Artemisia dracunculus (Russian Tarragon)” (J Nat Prod, 2019), this text covers Activity for two compounds.

Calls of active or inactive are those of the source. The calls are words filed in the database; no cut-off is given here.

The nature of data set [1]: Toxicity in high fat diet-induced obese C57BL/6J mouse assessed as effect on body weight at 300 mg/kg administered via gavage for 2 weeks and measured after 6 hrs post does. It is filed as organism-based. The note with it: in vivo, po. Summed up:
(§1)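 Male C57BL/6J mice on a 60% kcal fat diet from 4 weeks of age were weighed weekly. Body weights at 20 weeks of age are reported for mice randomized to the gavage treatment groups, as mean ± SD versus vehicle.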

For data set [2], the system named is Mus musculus. Description: Effect on insulin signalling in high fat diet-induced obese C57BL/6J mouse assessed as increase in IR-beta phosphorylation at tyrosine 1150 residue at 100 to 300 mg/kg administered via gavage for 2 weeks and measured after 6 hrs post dose by Western blot analysis. It is filed as functional, organism-based. In outline:
(§2)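 Male C57BL/6J mice, singly housed, were fed a 60% kcal fat diet from 4 weeks of age for 16 weeks and acclimated to gavage for 2 weeks. They got one gavage dose of 100 or 300 mg/kg in Labrasol vehicle and were euthanized at 6 h. Muscle, liver or gonadal fat was lysed in HEPES/Igepal buffer, and 50 μg protein was immunoblotted with chemiluminescent detection.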

Data set [3] deals with Mus musculus. The data set is described as follows: Hypoglycemic activity in high fat diet-induced obese C57BL/6J mouse assessed as increase in C-peptide level at 100 to 300 mg/kg […] and measured after 6 hrs post dose. It is filed as functional, organism-based. Summed up:
(§3)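 Diet-induced obese male C57BL/6J mice were given one gavage dose (100 or 300 mg/kg, Labrasol vehicle). Fasting plasma insulin and C-peptide (ng/mL) were measured by ELISA 6 h after dosing, as mean ± SD versus vehicle.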

The target in data set [4] is RAC-alpha serine/threonine-protein kinase (Mus musculus) (UniProt P31750). The data set is described as follows: Activation of insulin signalling in palmitate-induced insulin resistant mouse C2C12 cells assessed as upregulation of AKT phosphorylation at threonine 308 and Ser273 residue at 10 ug/ml by Western blot analysis. Format: cell-based. Summed up: (§4)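 C2C12 myoblasts were grown in high-glucose (25 mM) DMEM with 10% FBS and differentiated with 2% horse serum, then switched to low-glucose (5 mM) medium. Insulin resistance was induced with palmitate. Myotubes were treated at 10 μg/mL, exposed to insulin for 10 min and harvested. Total and phosphorylated signaling proteins were analysed by Western blot.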

In data set [5] the target is Glycogen synthase kinase-3 alpha/beta (Mus musculus) (UniProt Q9WV60+Q2NL51). Description: Activation of insulin signalling in palmitate-induced insulin resistant mouse C2C12 cells assessed as increase GSK-3 alpha/beta phosphorylation at 10 ug/ml by Western blot analysis. It is filed as cell-based. Summed up:
as §4

Data set [6] relates to Mus musculus. The data set is described as follows: Effect on insulin signalling in high fat diet-induced C57BL/6J mouse assessed as AKT phosphorylation at Ser […] residue in adipose tissue at 100 to 300 mg/kg administered via gavage for 2 weeks and measured after 6 hrs post dose by Western blot analysis. It is filed as functional, organism-based. In outline: as §2
Data set [7] concerns Mus musculus. Description: Effect on insulin signalling in high fat diet-induced obese C57BL/6J mouse assessed as increase in AKT phosphorylation at serine […] residue in skeletal muscle at 100 to 300 mg/kg administered via gavage for 2 weeks and measured after 6 hrs post dose by Western blot analysis. Format: functional, organism-based. Summed up:
as §2

The subject of data set [8] is C2C12. The data set is described as follows: Activation of insulin signalling in palmitate-induced insulin resistant mouse C2C12 cells assessed as increase in glycogen level at 10 ug/ml. Format: functional, cell-based. Summed up:
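Palmitate-treated, insulin-resistant C2C12 myotubes (differentiated in 2% horse serum, low-glucose DMEM) were treated at 10 μg/mL and exposed to insulin for 10 min before harvest. Glycogen was measured with a kit assay and expressed as ng released glucose/μg protein.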

Data set [9] deals with Mus musculus. Description: Hypoglycemic activity in high fat diet-induced obese C57BL/6J mouse assessed as increase in insulin level at 300 mg/kg administered via gavage […] and measured after 6 hrs post dose. It is filed as functional, organism-based. Summed up: as §3
Data set [10] deals with Mus musculus. Description: Effect on total IRbeta expression in high fat diet-induced obese C57BL/6J mouse skeletal muscle at 100 to 300 mg/kg administered via gavage for 2 weeks and measured after 6 hrs post dose by Western blot analysis. Particulars: in vivo, po. It is filed as organism-based. Summed up: as §2
For data set [11], the system named is Mus musculus. Description: Effect on insulin signalling in high fat diet-induced C57BL/6J mouse assessed as AKT phosphorylation at Ser […] residue in liver at 100 to 300 mg/kg administered via gavage for 2 weeks and measured after 6 hrs post dose by Western blot analysis. It is filed as functional, organism-based. Summed up:
as §2

Data set [12] relates to Mus musculus. The data set is described as follows: Effect on insulin signalling in high fat diet-induced obese C57BL/6J mouse assessed as effect on AKT phosphorylation at threonine 308 residue expression in liver at 100 to 300 mg/kg administered via gavage for 2 weeks and measured after 6 hrs post dose by Western blot analysis. Format: functional, organism-based. In outline:
as §2

A short description of data set [13]: Toxicity in high fat diet-induced C57BL/6J mouse assessed as upregulation of total AKT expression in adipose tissue at 300 mg/kg administered via gavage for 2 weeks and measured after 6 hrs post dose by Western blot analysis. Format: organism-based. Particulars: in vivo, po. In outline:
as §2

Data set [14] in a line: Toxicity in high fat diet-induced obese C57BL/6J mouse assessed as effect on body weight at 100 to 300 mg/kg administered via gavage for 2 weeks and measured after 6 hrs post dose. It is filed as organism-based. Particulars: in vivo, po. In outline:
as §1

For data set [15], the system named is Mus musculus. The data set is described as follows: Effect on insulin signalling in high fat diet-induced obese C57BL/6J mouse assessed as effect on AKT phosphorylation at threonine 308 residue expression in adipose tissue at 100 to 300 mg/kg administered via gavage for 2 weeks and measured after 6 hrs post dose by Western blot analysis. It is filed as functional, organism-based. In outline: as §2

Data set [16] concerns Mus musculus. Description: Hypoglycemic activity in high fat diet-induced obese C57BL/6J mouse assessed as reduction in blood glucose level at 100 to 300 mg/kg […] and measured after 6 hrs post dose. It is filed as functional, organism-based. Summed up:
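Obese male C57BL/6J mice (60% kcal fat diet for 16 weeks, gavage-acclimated for 2 weeks) received one oral gavage dose of 100 or 300 mg/kg in Labrasol. Fasting whole-blood glucose was read by glucometer at baseline and hourly. Results are given as mg/dL and % change from baseline at 6 h, mean ± SD versus vehicle.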

Data set [17] has as its system Mus musculus. Description: Effect on insulin signalling in high fat diet-induced obese C57BL/6J mouse assessed as increase in PI3K-P85 expression in skeletal muscle at 100 mg/kg administered via gavage for 2 weeks and measured after 6 hrs post dose by Western blot analysis. It is filed as functional, organism-based. Summed up:
as §2

Sequence of Glycogen synthase kinase-3 alpha/beta (Mus musculus) (Q2NL51 whole entry, looked up): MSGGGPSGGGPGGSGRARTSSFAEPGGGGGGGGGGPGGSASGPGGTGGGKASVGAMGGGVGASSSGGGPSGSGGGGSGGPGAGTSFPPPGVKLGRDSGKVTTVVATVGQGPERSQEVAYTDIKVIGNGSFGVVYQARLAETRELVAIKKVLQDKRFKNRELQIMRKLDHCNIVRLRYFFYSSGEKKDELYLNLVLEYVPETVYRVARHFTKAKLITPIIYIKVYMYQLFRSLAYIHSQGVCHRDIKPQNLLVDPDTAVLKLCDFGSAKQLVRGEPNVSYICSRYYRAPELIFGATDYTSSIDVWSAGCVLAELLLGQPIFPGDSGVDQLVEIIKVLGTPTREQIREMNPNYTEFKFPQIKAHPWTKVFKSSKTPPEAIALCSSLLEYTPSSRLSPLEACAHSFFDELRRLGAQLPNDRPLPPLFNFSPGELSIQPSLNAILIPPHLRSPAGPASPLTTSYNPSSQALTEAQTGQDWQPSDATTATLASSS
Sequence of Glycogen synthase kinase-3 alpha/beta (Mus musculus) (Q9WV60 whole entry, looked up): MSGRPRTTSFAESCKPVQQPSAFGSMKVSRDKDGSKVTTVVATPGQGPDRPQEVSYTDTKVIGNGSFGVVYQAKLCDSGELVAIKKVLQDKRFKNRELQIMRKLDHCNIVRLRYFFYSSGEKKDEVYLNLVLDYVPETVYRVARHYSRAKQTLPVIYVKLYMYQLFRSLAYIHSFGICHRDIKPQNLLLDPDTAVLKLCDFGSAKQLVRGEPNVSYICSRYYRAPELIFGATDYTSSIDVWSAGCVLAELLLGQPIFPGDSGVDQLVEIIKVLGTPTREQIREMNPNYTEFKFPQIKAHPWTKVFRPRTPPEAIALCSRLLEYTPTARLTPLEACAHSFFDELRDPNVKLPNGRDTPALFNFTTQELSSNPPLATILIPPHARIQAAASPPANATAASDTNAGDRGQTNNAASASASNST
Sequence of RAC-alpha serine/threonine-protein kinase (Mus musculus) (P31750 whole entry): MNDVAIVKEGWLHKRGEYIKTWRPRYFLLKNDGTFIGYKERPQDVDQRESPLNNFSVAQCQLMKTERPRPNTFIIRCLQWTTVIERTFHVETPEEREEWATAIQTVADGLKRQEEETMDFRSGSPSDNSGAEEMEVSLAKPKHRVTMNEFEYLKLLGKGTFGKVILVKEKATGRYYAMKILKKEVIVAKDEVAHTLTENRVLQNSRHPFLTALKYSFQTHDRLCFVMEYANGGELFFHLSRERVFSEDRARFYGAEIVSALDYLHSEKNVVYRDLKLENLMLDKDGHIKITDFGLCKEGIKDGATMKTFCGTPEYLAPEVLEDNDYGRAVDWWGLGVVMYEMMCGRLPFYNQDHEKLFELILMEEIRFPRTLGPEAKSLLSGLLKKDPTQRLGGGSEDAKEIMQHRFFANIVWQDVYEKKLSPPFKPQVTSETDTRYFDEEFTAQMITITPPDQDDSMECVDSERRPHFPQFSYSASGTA

Regarding `CN(C)C(=N)N=C(N)N` [METFORMIN], in data set [1], the Activity entry is on record as “Non-Toxic”.

For the compound `COc1ccc(CCC(=O)c2ccc(O)cc2O)cc1`, the outcome in data set [2], in data set [6], in data set [12] and in [15] was inactive. Also, the result in data set [3], in data set [4], in [5], in [7], in [8] and in data set [9] was Active. Also, the result in data set [11], in [16] and in data set [17] was Active. In addition, the Activity result in data set [10] is “Non-Toxic”; in [13], “Toxic”; in [14], “Non-Toxic”.
